Measurements published in ChEMBL document CHEMBL4706616, “Design, synthesis, and evaluation of substituted 2-acylamide-1,3-benzo[d]zole analogues as agents against MDR- and XDR-MTB” (Eur J Med Chem, 2021).
pIC50: −log10 of the molar value. Converted amounts (≈) assume the structure as drawn.

Legend:
[1] = tested on: Mycobacterium tuberculosis; test: Antitubercular activity against Mycobacterium tuberculosis H37Rv assessed as bacterial growth inhibition by MABA; assay type: functional
[2] = tested on: HEK293; test: Cytotoxicity against human HEK293 cells assessed as reduction in cell viability incubated for 48 hrs by CCK8 assay; assay type: cell-based; conditions: HEK293, 48 h
[3] = AUC (0 to t) in Sprague-Dawley rat at 40 mg/kg, po measured upto 8 hrs by LC-MS/MS analysis; assay type: ADME, organism-based; parameters: route oral, dose 40 mg/kg, time <=8; conditions: in vivo
Method in brief: (§1)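 Male SPF SD rats (180–220 g), fasted overnight, fed 4 h post-dose; single 40 mg/kg oral dose suspended in 5% DMSO/10% Solutol/85% water; n=3. Jugular blood at 0.25–8 h, plasma protein precipitated with MeOH containing internal standard, analysed by LC-MS/MS; AUC, Cmax, Tmax, MRT from plasma concentration data; mean ± SD.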

[4] = Mean residence time in Sprague-Dawley rat at 40 mg/kg, po measured upto 8 hrs by LC-MS/MS analysis; assay type: ADME, organism-based; conditions: in vivo; method in brief: as §1
[5] = Tmax in Sprague-Dawley rat at 40 mg/kg, po measured upto 8 hrs by LC-MS/MS analysis; assay type: ADME, organism-based; conditions: in vivo; method in brief: as §1
[6] = Cmax in Sprague-Dawley rat at 40 mg/kg, po measured upto 8 hrs by LC-MS/MS analysis; assay type: ADME, organism-based; parameters: route oral, dose 40 mg/kg, time <=8; conditions: in vivo; method in brief: as §1
[7] = Selectivity index, ratio of IC50 for human HEK293 cells to MIC for Mycobacterium tuberculosis; assay type: toxicity; conditions: read-out: Selectivity Index
Method in brief: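 Ratio of HEK-293 IC50 (µM) to anti-Mtb MIC (µM).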

[8] = tested on: Enterococcus faecalis; test: Antibacterial activity against Vancomycin-susceptible Enterococcus faecalis ATCC 29212 assessed as bacterial growth inhibition incubated for 18 hrs by agar dilution method; assay type: functional
[9] = tested on: Pseudomonas aeruginosa; test: Antibacterial activity against Pseudomonas aeruginosa ATCC 27853 assessed as bacterial growth inhibition incubated for 18 hrs by agar dilution method; assay type: functional
[10] = tested on: Staphylococcus aureus; test: Antibacterial activity against methicillin-sensitive Staphylococcus aureus ATCC 29213 assessed as bacterial growth inhibition incubated for 18 hrs by agar dilution method; assay type: functional
[11] = tested on: Escherichia coli; test: Antibacterial activity against ESBLs negative Escherichia coli ATCC 25922 assessed as bacterial growth inhibition incubated for 18 hrs by agar dilution method; assay type: functional
[12] = tested on: Acinetobacter calcoaceticus; test: Antibacterial activity against Acinetobacter calcoaceticus ATCC 19606 assessed as bacterial growth inhibition incubated for 18 hrs by agar dilution method; assay type: functional
[13] = tested on: Enterococcus faecium; test: Antibacterial activity against vancomycin-resistant Enterococcus faecium ATCC 700221 assessed as bacterial growth inhibition incubated for 18 hrs by agar dilution method; assay type: functional
[14] = tested on: Klebsiella pneumoniae; test: Antibacterial activity against ESBLs negative Klebsiella pneumoniae 7 assessed as bacterial growth inhibition incubated for 18 hrs by agar dilution method; assay type: functional
[15] = tested on: Staphylococcus aureus; test: Antibacterial activity against methicillin-resistant Staphylococcus aureus ATCC 33591 assessed as bacterial growth inhibition incubated for 18 hrs by agar dilution method; assay type: functional
[16] = tested on: Klebsiella pneumoniae; test: Antibacterial activity against ESBLs positive Klebsiella pneumoniae ATCC 700603 assessed as bacterial growth inhibition incubated for 18 hrs by agar dilution method; assay type: functional
[17] = tested on: Staphylococcus epidermidis; test: Antibacterial activity against methicillin-sensitive Staphylococcus epidermidis ATCC 12228 assessed as bacterial growth inhibition incubated for 18 hrs by agar dilution method; assay type: functional
[18] = Acute toxicity in BALB/c mouse at 1000 mg/kg, po measured after 7 days; assay type: organism-based; conditions: in vivo, 168 h, time 7 day
Method in brief: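 SPF female BALB/c mice, 18–22 g, groups of six; single 1000 mg/kg oral gavage in 0.5% CMC-Na; housed at 20–24°C; surviving mice counted over the observation period (14 days per methods, 7 days per results text).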

Row | SMILES | MIC [1] [µM] | pIC50 [2] | other results
1 | O=C(Nc1nc2ccccc2o1)c1ccc(Cl)s1 | 14.3 (≈ 4 µg/mL) | – | –
2 | Cc1nnsc1C(=O)Nc1nc2cc(-c3cccnc3)ccc2o1 | 2.96 (≈ 0.999 µg/mL) | 4.26 | –
3 | Cc1nnsc1C(=O)Nc1nc2c(-c3ccccn3)cccc2o1 | 23.7 (≈ 8 µg/mL) | – | –
4 | Cc1nnsc1C(=O)Nc1nc2c(ccc3cccnc32)o1 | 103 (≈ 32 µg/mL) | – | –
5 | Cc1nnsc1C(=O)Nc1nc2ccc(Cl)cc2o1 | 0.42 (≈ 0.124 µg/mL) | 5.15 | –
6 | Cc1nnsc1C(=O)Nc1nc2cc(F)ccc2o1 | 0.45 (≈ 0.125 µg/mL) | 4.38 | –
7 | Cc1nnsc1C(=O)Nc1nc2c(Oc3ncccn3)cccc2o1 | 2.82 (≈ 0.999 µg/mL) | < 4.00 | AUC(0-t) at 8 h [3]: 38 ng·h/mL; MRT [4]: 4.12 h; Tmax [5]: 2.83 h; Cmax [6]: 6.93 ng/mL; selectivity ratio [7]: > 18
8 | Cc1nnsc1C(=O)Nc1nc2c(OCc3ccccn3)cccc2o1 | 5.44 (≈ 2 µg/mL) | 4.21 | –
9 | Cc1nnsc1C(=O)Nc1nc2cc(Br)ccc2o1 | 2.95 (≈ 1 µg/mL) | 4.35 | –
10 | COC(=O)c1ccc(-c2ccc3oc(NC(=O)c4snnc4C)nc3c2)cc1 | 1.27 (≈ 0.501 µg/mL) | – | –
11 | O=C(Nc1nc2ccccc2o1)c1ccco1 | 17.5 (≈ 4 µg/mL) | < 4.00 | –
12 | Cc1nnsc1C(=O)Nc1nc2cc(C(C)(C)C)ccc2o1 | 0.4 (≈ 0.127 µg/mL) | 5.17 | MIC [8]: 12.6 µM (≈ 4 µg/mL); MIC [9]: > 405 µM; MIC [10]: 6.32 µM (≈ 2 µg/mL); MIC [11]: > 405 µM; AUC(0-t) at 8 h [3]: 24800 ng·h/mL; MRT [4]: 5.26 h; MIC [12]: > 405 µM; MIC [13]: 12.6 µM (≈ 4 µg/mL); Tmax [5]: ≥ 8 h; Cmax [6]: 6840 ng/mL; MIC [14]: > 405 µM; MIC [15]: 6.32 µM (≈ 2 µg/mL); MIC [16]: > 405 µM; MIC [17]: 6.32 µM (≈ 2 µg/mL); Activity [18]: Non-Toxic; selectivity ratio [7]: 17
13 | Cc1nnsc1C(=O)Nc1nc2cc(-c3ccccn3)ccc2o1 | 0.74 (≈ 0.25 µg/mL) | < 4.00 | MIC [8]: 11.9 µM (≈ 4 µg/mL); MIC [9]: > 379 µM; MIC [10]: 5.93 µM (≈ 2 µg/mL); MIC [11]: > 379 µM; AUC(0-t) at 8 h [3]: 27800 ng·h/mL; MRT [4]: 5.59 h; MIC [12]: > 379 µM; MIC [13]: 5.93 µM (≈ 2 µg/mL); Tmax [5]: ≥ 8 h; Cmax [6]: 9050 ng/mL; MIC [14]: > 379 µM; MIC [15]: 1.48 µM (≈ 0.499 µg/mL); MIC [16]: > 379 µM; MIC [17]: 2.96 µM (≈ 0.999 µg/mL); Activity [18]: Non-Toxic; selectivity ratio [7]: > 270
14 | Cc1nnsc1C(=O)Nc1nc2cc(-c3cnn(C)c3)ccc2o1 | 1.47 (≈ 0.5 µg/mL) | – | –
15 | Cc1ccc2oc(NC(=O)c3snnc3C)nc2c1 | 1.82 (≈ 0.499 µg/mL) | 4.66 | –
16 | COC(=O)c1ccc2oc(NC(=O)c3snnc3C)nc2c1 | 3.14 (≈ 1 µg/mL) | – | –
17 | Cc1nnsc1C(=O)Nc1nc2cc(N3CCOCC3)ccc2o1 | 11.6 (≈ 4 µg/mL) | 4.74 | –

Row | SMILES | MIC [1] [µM] | pIC50 [2] | other results
18 | Cc1nnsc1C(=O)Nc1nc2ccccc2[nH]1 | 30.9 (≈ 8 µg/mL) | < 4.00 | –
19 | Cc1nnsc1C(=O)Nc1nc2c(ccc3ccccc32)o1 | 103 (≈ 32 µg/mL) | 4.09 | –
20 | Cc1nnsc1C(=O)Nc1nc2cc(Cl)ccc2o1 | 0.42 (≈ 0.124 µg/mL) | 5.18 | Activity [18]: Non-Toxic; selectivity ratio [7]: 4
21 | Cc1nnsc1C(=O)Nc1nc2c(Br)cccc2o1 | 1.47 (≈ 0.499 µg/mL) | 4.98 | –
22 | O=C(Nc1nc2ccccc2o1)c1cccs1 | 16.4 (≈ 4 µg/mL) | 4.09 | –
23 | Cc1nnsc1C(=O)Nc1nc2ccccc2s1 | 28.9 (≈ 8 µg/mL) | < 4.00 | –
24 | Cc1nnsc1C(=O)Nc1nc2ccccc2o1 | 0.48 (≈ 0.125 µg/mL) | 4.71 | –
25 | Cc1nnsc1C(=O)Nc1nc2cc(-c3ccncc3)ccc2o1 | 1.48 (≈ 0.499 µg/mL) | – | –
26 | Cc1nnsc1C(=O)Nc1nc2ncccc2o1 | 7.66 (≈ 2 µg/mL) | 4.82 | –
27 | Cc1nnsc1C(=O)Nc1nc2c(ccc3ncccc32)o1 | 103 (≈ 32 µg/mL) | 4.23 | –
28 | Cc1nnsc1C(=O)Nc1nc2ccc(C(C)(C)C)cc2o1 | 3.16 (≈ 1 µg/mL) | 5.62 | –
29 | O=C(Nc1nc2ccccc2o1)c1ccccc1 | 269 (≈ 64 µg/mL) | < 4.00 | –
30 | CC[C@@H](CO)NCCN[C@@H](CC)CO [ETHAMBUTOL] | < 2.45 | – | –
31 | NNC(=O)c1ccncc1 [ISONIAZID] | < 3.65 | – | –
32 | CO[C@H]1/C=C/O[C@@]2(C)Oc3c(C)c(O)c4c(O)c(c(/C=N/N5CCN(C)CC5)c(O)c4c3C2=O)NC(=O)/C(C)=C\C=C\[C@H](C)[C@H](O)[C@@H](C)[C@@H](O)[C@@H](C)[C@H](OC(C)=O)[C@@H]1C [RIFAMPIN] | < 0.61 | – | –
33 | CN[C@@H]1[C@H](O[C@H]2[C@H](O[C@H]3[C@H](O)[C@@H](O)[C@H](N=C(N)N)[C@@H](O)[C@@H]3N=C(N)N)O[C@@H](C)[C@]2(O)C=O)O[C@@H](CO)[C@H](O)[C@H]1O [STREPTOMYCIN] | < 0.69 | – | –
